Measurements taken from ChEMBL document CHEMBL1932971, “Synthesis of uriedo and thiouriedo derivatives of peptide conjugated heterocycles - A new class of promising antimicrobials” (2012).
Numbered stars: 1 amine (or outer) side, 2 acyl side, 3 side chain; on linkers, the order of the positions; unused ones are H or OH. Peptide text beside a SMILES is read from it. * marks the point of attachment. Piperazinyl(4-(2,3-Cl2Ph)) = Clc1cccc(N2CCN(*)CC2)c1Cl; Thiocarbamoyl(N-4-ClPh) = S=C(Nc1ccc(Cl)cc1)*; Thiocarbamoyl(4-MeOPh) = COc1ccc(NC(=S)*)cc1; NH(4-MeO-phenyl) = COc1ccc(N*)cc1; X1 = Fc1ccc2c(C3CCN(*)CC3)noc2c1; CO = O=C([*:1])[*:2]

Assays:
Type in all cases: functional
Conditions in all cases: read-out: DIZ
Klebsiella pneumoniae = experiment: Antibacterial activity against Klebsiella pneumoniae at 30 ug/ml after 24 hrs by agar well diffusion method
Procedure, shortened: (§1)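 Agar well diffusion. Inocula were grown in nutrient broth at 37 °C for 24 h, then subcultured in nutrient broth at room temperature. Compounds were made as a 1 mg/mL DMSO stock and diluted to 30 µg/mL final. Nutrient agar plates were spread-inoculated and 6 mm wells each got 0.1 mL. Controls were amoxicillin (reference) and DMSO (negative). Incubation was 24 h at 37 °C. Inhibition zone was measured in mm as the mean of three determinations.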

Staphylococcus aureus = experiment: Antibacterial activity against coagulase-positive Staphylococcus aureus at 30 ug/ml after 24 hrs by agar well diffusion method; procedure, shortened: as §1
Aspergillus flavus = experiment: Antifungal activity against Aspergillus flavus at 30 ug/ml after 72 hrs by agar well diffusion method
Procedure, shortened: (§2)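 Fungal well diffusion. Inocula were subcultured in nutrient broth for one day, then spread on solidified medium. Compounds were made as a 1 mg/mL DMSO stock and diluted to 30 µg/mL final. Each 6 mm well got 0.1 mL. Controls were bavistin (reference) and DMSO (negative). Plates stood for 3 days at room temperature. Inhibition zone was measured in mm as the mean of three determinations.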

Xanthomonas oryzae = experiment: Antibacterial activity against Xanthomonas oryzae at 30 ug/ml after 24 hrs by agar well diffusion method
Aspergillus niger = experiment: Antifungal activity against Aspergillus niger at 30 ug/ml after 72 hrs by agar well diffusion method; procedure, shortened: as §2
Fusarium oxysporum = experiment: Antifungal activity against Fusarium oxysporum at 30 ug/ml after 72 hrs by agar well diffusion method; procedure, shortened: as §2
Escherichia coli = experiment: Antibacterial activity against Escherichia coli at 30 ug/ml after 24 hrs by agar well diffusion method; procedure, shortened: as §1

Row | Structure (SMILES) | zone of inhibition at 30 µg/mL (Klebsiella pneumoniae) [mm] | zone of inhibition at 30 µg/mL (Staphylococcus aureus) [mm] | zone of inhibition at 30 µg/mL (Aspergillus flavus) [mm] | zone of inhibition at 30 µg/mL (Xanthomonas oryzae) [mm] | zone of inhibition at 30 µg/mL (Aspergillus niger) [mm] | zone of inhibition at 30 µg/mL (Fusarium oxysporum) [mm] | zone of inhibition at 30 µg/mL (Escherichia coli) [mm]
1 | CC[C@H](C)[C@H](NC(=O)CNC(=O)CNC(=O)Nc1ccc(OC)cc1)C(=O)N1CCC[C@H]1C(=O)N1CCC(c2noc3cc(F)ccc23)CC1 ({NH(4-MeO-phenyl)-CO}-GGIP-X1) | 16 | 14 | 19 | 17 | 23 | 21 | 22
2 | COc1ccc(NC(=O)NCC(=O)N[C@H](C(=O)NCC(=O)N[C@H](C(=O)N2CCC[C@H]2C(=O)N2CCC(c3noc4cc(F)ccc34)CC2)C(C)C)C(C)C)cc1 ({NH(4-MeO-phenyl)-CO}-GVGVP-X1) | 27 | 23 | 27 | 33 | 30 | 27 | 26
3 | COc1ccc(NC(=S)NCC(=O)N[C@@H](Cc2ccccc2)C(=O)NCC(=O)N[C@@H](Cc2ccccc2)C(=O)N2CCC[C@H]2C(=O)N2CCC(c3noc4cc(F)ccc34)CC2)cc1 ({Thiocarbamoyl(4-MeOPh)}-GFGFP-X1) | 31 | 29 | 30 | 31 | 36 | 33 | 31
4 | COc1ccc(NC(=S)NCC(=O)N[C@@H](Cc2ccccc2)C(=O)NCC(=O)N[C@@H](Cc2ccccc2)C(=O)N2CCC[C@H]2C(=O)N2CCN(c3cccc(Cl)c3Cl)CC2)cc1 ({Thiocarbamoyl(4-MeOPh)}-GFGFP-{Piperazinyl(4-(2,3-Cl2Ph))}) | 29 | 26 | 28 | 28 | 32 | 29 | 29
5 | COc1ccc(NC(=S)NCC(=O)NCC(=O)N[C@@H](Cc2ccccc2)C(=O)N2CCC[C@H]2C(=O)N2CCC(c3noc4cc(F)ccc34)CC2)cc1 ({Thiocarbamoyl(4-MeOPh)}-GGFP-X1) | 21 | 19 | 23 | 22 | 28 | 25 | 24
6 | COc1ccc(NC(=S)NCC(=O)NCC(=O)N[C@@H](Cc2ccccc2)C(=O)N2CCC[C@H]2C(=O)N2CCN(c3cccc(Cl)c3Cl)CC2)cc1 ({Thiocarbamoyl(4-MeOPh)}-GGFP-{Piperazinyl(4-(2,3-Cl2Ph))}) | 20 | 18 | 22 | 21 | 29 | 24 | 23
7 | CC[C@H](C)[C@H](NC(=O)CNC(=O)CNC(=S)Nc1ccc(OC)cc1)C(=O)N1CCC[C@H]1C(=O)N1CCC(c2noc3cc(F)ccc23)CC1 ({Thiocarbamoyl(4-MeOPh)}-GGIP-X1) | 14 | 16 | 22 | 20 | 26 | 24 | 24
8 | CC[C@H](C)[C@H](NC(=O)CNC(=O)CNC(=S)Nc1ccc(OC)cc1)C(=O)N1CCC[C@H]1C(=O)N1CCN(c2cccc(Cl)c2Cl)CC1 ({Thiocarbamoyl(4-MeOPh)}-GGIP-{Piperazinyl(4-(2,3-Cl2Ph))}) | 13 | 18 | 21 | 19 | 25 | 23 | 23
9 | COc1ccc(NC(=S)NCC(=O)N[C@H](C(=O)NCC(=O)N[C@H](C(=O)N2CCC[C@H]2C(=O)N2CCC(c3noc4cc(F)ccc34)CC2)C(C)C)C(C)C)cc1 ({Thiocarbamoyl(4-MeOPh)}-GVGVP-X1) | 26 | 24 | 26 | 28 | 31 | 26 | 28
10 | COc1ccc(NC(=S)NCC(=O)N[C@H](C(=O)NCC(=O)N[C@H](C(=O)N2CCC[C@H]2C(=O)N2CCN(c3cccc(Cl)c3Cl)CC2)C(C)C)C(C)C)cc1 ({Thiocarbamoyl(4-MeOPh)}-GVGVP-{Piperazinyl(4-(2,3-Cl2Ph))}) | 22 | 22 | 23 | 26 | 29 | 24 | 27
11 | O=C(CNC(=S)Nc1ccc(Cl)cc1)NCC(=O)N[C@@H](Cc1ccccc1)C(=O)N1CCC[C@H]1C(=O)N1CCC(c2noc3cc(F)ccc23)CC1 ({Thiocarbamoyl(N-4-ClPh)}-GGFP-X1) | 26 | 24 | 29 | 27 | 33 | 31 | 30
